# Screening results from PubChem.
# Compounds with a hit are over-represented: about 7.4% of the library has one in this group of screens.
# S1P1 ag pot: S1P1 agonists and agonism potentiators, primary screen, cell-based, primary and confirmation screens, CRE-bla reporter. Sphingosine 1-phosphate receptor 1 (Homo sapiens), P21453. S1P1 CRE-bla cells, forskolin, beta-lactamase FRET, potentiator mode; S1P1 agonist co-added at EC20, 2 nM; 100% = saturating reference agonist, 0% = basal. activation, % at 9.5 µM. 56,000 compounds, 0.57% hits. AID 449, 2006;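 active means activation above a cutoff set at the mean activation of all tested compounds plus 3 SD, cut at about 54% in these data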;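 further: forskolin at 4 µM as EC80 and the EC20 agonist is SEW2871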
# M1 agonist: M1 muscarinic receptor agonists, primary screen, CHO-M1 cells, Fluo-4 calcium, agonist mode. B-score at 10 µM. 64,000 compounds, 3% hits. AID 626, 2007. Fluo-4 calcium fluorescence; stronger effect = higher value. Muscarinic acetylcholine receptor M1;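 active means fluorescence rise, raw or as B-score row- and column-corrected plate score, outside the 99.7% band of its plate's samples, either direction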
# M1 antag: antagonists of rat M1 muscarinic receptor. B-score at 10 µM. CHO-M1 cells, Fluo-4 calcium, ACh EC80 antagonist mode; stronger effect = lower value. 64,000 compounds, 3.4% hits. AID 628, 2007;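 active means calcium fluorescence response, raw or row-and-column corrected B-score, differing from the plate sample mean either way at a set confidence level, mostly lower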
# Target sequence (P08482 whole entry, looked up): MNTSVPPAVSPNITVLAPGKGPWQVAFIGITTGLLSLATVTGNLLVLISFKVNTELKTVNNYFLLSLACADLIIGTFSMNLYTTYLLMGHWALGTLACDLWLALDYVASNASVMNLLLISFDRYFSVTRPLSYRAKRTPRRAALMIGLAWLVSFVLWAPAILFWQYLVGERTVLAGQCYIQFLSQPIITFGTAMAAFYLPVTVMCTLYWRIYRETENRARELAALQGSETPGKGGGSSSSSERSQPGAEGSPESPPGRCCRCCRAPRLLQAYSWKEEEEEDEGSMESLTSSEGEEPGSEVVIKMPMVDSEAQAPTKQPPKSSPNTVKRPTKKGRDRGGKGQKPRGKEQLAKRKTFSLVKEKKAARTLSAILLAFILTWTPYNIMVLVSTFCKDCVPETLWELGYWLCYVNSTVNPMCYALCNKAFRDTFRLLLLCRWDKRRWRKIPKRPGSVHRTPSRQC
# S1P3 ag: human S1P3 receptor agonists, primary screen, cell-based, primary and confirmation, NFAT-BLA reporter | Sphingosine 1-phosphate receptor 3 (Homo sapiens), Q99500 | 60,000 compounds, 0.1% hits | activation, % at 4.5 µM | AID 373, 2006 | S1P3 NFAT-BLA reporter cells, agonism, FRET ratio; relative to 1 µM S1P, basal subtracted;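 active means activation above the screen-wide mean plus 3 SD, cut at about 4.5% in these data, passing the limit was not always enough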
#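 Material: Human S1P3 NFAT-BLA reporter CHO cells | Incubation: Overnight plating, 4 h compound 37 °C, 2 h substrate RT | Signal: FRET β-lactamase substrate fluorescence, excitation 405 nm, 460/535 nm emission ratio, background-subtracted | Compound: 4.5 µM final, single dose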
# JNK3 blocker: JNK3 kinase activity inhibitors, primary screen, biochemical, human, purified enzyme. 60,000 compounds, 0.61% hits. Mitogen-activated protein kinase 10 (Homo sapiens), P53779. HTS. inhibition, % at 8 µM; in the data active means inhibition above about 17%
# Jurkat viability: cytotoxicity toward Jurkat T cells, primary screen, cytotoxicity control, cell-based, Jurkat E6.1, 60K MLSMR library | Jurkat E6.1 viability, ATP luminescence, 48 h | 56,000 compounds, 1.2% hits | inhibition, % at 4 µM;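 active means inhibition above the mean inhibition of all tested compounds plus 3 SD, cut at about 28% in these data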
# A number is an active result; 0 = inactive; - = not tested or not shown.
SMILES,S1P1 ag pot,M1 agonist,M1 antag,S1P3 ag,JNK3 blocker,Jurkat viability
O=C(CCNS(=O)(=O)c1cccc2nsnc12)N1CCc2ccccc21,-,0,0,-,-,-
CCn1c(SCC(=O)Nc2cc(C)on2)nc2c(c1=O)SC(C)C2 (stereo not drawn),0,0,0,0,0,0
CCOC(=O)C(C(C)=O)c1c(Br)c(O)c(O)c2c(C(=O)c3ccc(C)cc3)coc12 (stereo not drawn),0,0,0,0,0,60.9
CCCc1ccc(OCc2ccc(C(=O)N3CCN(c4ccccn4)CC3)o2)c(OC)c1,0,5.45,0,0,0,0
CCCc1[nH]nc2c1C1(CCOC1C)C(C#N)=C(N)O2 (stereo not drawn),0,0,0,0,0,0
CCNc1nc2c(c(=O)n(C)c(=O)n2C)n1Cc1ccc(Cl)cc1,61,2.6,0,0,0,58
c1csc(-c2csc3nc(CN4CCOCC4)nc(NCc4ccc5c(c4)OCO5)c23)c1,0,0,0,0,0,0
COc1cc(NC(=O)CSc2nccc(C)n2)c(C(=O)O)cc1OC,0,0,1.22,0,0,0
O=C(CSc1nc2ccccc2o1)NCCOc1ccccc1,0,0,0,0,0,0
Cc1ccc(C(=O)OCc2cc3ccccc3[nH]c2=O)cc1,0,0,0,0,28.3,0
O=S(=O)(c1ccc(-n2cnnn2)cc1)N(C1CCCCC1)C1CCCCC1,0,0,0,0,0,0
Cc1ccccc1-c1nc2cc(N)ccc2o1,0,0,0,0,0,0
CCCOc1cccc(C(=O)Nc2cccnc2)c1,-,0,0,0,0,0
COc1cc(OC)c(-c2nn3c(-c4ccco4)nnc3s2)cc1OC,0,4.4,0,0,0,0
CC(C)C(=O)Nc1ccc(C(=O)NCc2cccnc2)cc1,0,0,0,0,0,81.5
CCOC(=O)N1CCN(C2OC(=O)c3ccccc32)CC1 (stereo not drawn),0,32.5,-2.04,0,0,-
Cc1nnc(NCCc2ccccc2)n(N)c1=O,-,0,1.55,0,0,0
CC(NS(=O)(=O)c1ccccc1)C(c1cccs1)N1CCN(C)CC1 (stereo not drawn),-,0,0,-,-,-
CCN1CCN(Cc2ccc3c(c2)Cc2ccccc2-3)CC1,0,0,-3.5,0,0,0
N#CC1=C(N)Oc2cc(N)ccc2C1C1CCCCC1 (stereo not drawn),0,0,0,0,0,84.0
CC(=O)N=c1c(C#N)cc2c(=O)n3cccc(C)c3nc2n1CC(C)C,0,13,0,0,0,0
COCCNC(=O)C1CC(=O)N(CCc2ccccc2)C1 (stereo not drawn),0,0,0,0,0,0
COc1ccc(C(=O)Nc2ccc(S(=O)(=O)Nc3nccnc3OC)cc2)cc1OC,0,25,-19,0,0,0
CCN(CC)c1ccc2cc(C(=O)Nc3cccnc3N3CCOCC3)c(=O)oc2c1,-,7.72,0,-,-,-
CN(Cc1ccco1)C(=O)C1CCC(=O)N1Cc1ccc(F)cc1 (stereo not drawn),0,0,0,0,0,0
SMILES,S1P1 ag pot,M1 agonist,M1 antag,S1P3 ag,JNK3 blocker,Jurkat viability
Cc1ccccc1C1CC(=O)NC2=C1C(=O)CCC2 (stereo not drawn),0,0,0,0,0,0
O=C(O)c1ccc(COc2c(F)c(F)c(F)c(F)c2F)o1,0,0,0,0,0,-
N#CC1=C(SCC(=O)c2ccccc2)NC2=C(C(=O)CCC2)C1c1ccco1 (stereo not drawn),0,0,0,0,57.5,-
O=C(Nc1ccccc1)N(CCc1nc2ccccc2[nH]1)C1CCCC1,0,2.3,0,0,0,0
O=S1(=O)C=C(Sc2nc3cc(Cl)ccc3o2)c2ccccc21,80.1,0,0,0,0,99.4
COC(=O)c1cc(OC)c(OC)cc1NC(=O)c1c(C)noc1C,0,0,0,0,0,0
C/C(N)=C(/C#N)C(=O)CSc1nnnn1-c1ccc(C)cc1C,0,0,0,0,0,29.5
Cc1ccc(C(=O)CSC2=C(C#N)C(c3ccco3)C3=C(CCCC3=O)N2)cc1 (stereo not drawn),0,0,0,0,0,-
COc1ccc(-c2cc(N)n(S(=O)(=O)c3c(F)c(F)c(F)c(F)c3F)n2)cc1OC,0,0,0,0,0,88
CCOc1ccccc1-c1nc(SCC(=O)O)n[nH]1,0,0,0,0,0,0
